# Assays:
# L-363 = test: Antiproliferative activity against human L-363 cells assessed as reduction in cell viability after 72 hrs by CellTiter-Glo assay; type: functional, cell-based; details: L-363, 72 h
# Outline: (§1)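 Cells seeded in 96-well plates, left overnight at 37°C, then exposed to a range of test concentrations for 72 h. Viability read by CellTiter-Glo luminescence; IC50 from four-parameter curve fit. Lines kept at 37°C, 5% CO2, in recommended growth medium.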
# MDA-MB-468 = test: Antiproliferative activity against human MDA-MB-468 cells assessed as reduction in cell viability after 72 hrs by CellTiter-Glo assay; type: functional, cell-based; details: MDA-MB-468, 72 h; outline: as §1
# [1] = Antiproliferative activity against human SR-786 cells assessed as reduction in cell viability after 72 hrs by CellTiter-Glo assay; type: functional, cell-based; details: SR-786, 72 h; outline: as §1
# SU-DHL-1 = test: Antiproliferative activity against human SU-DHL-1 cells assessed as reduction in cell viability after 72 hrs by CellTiter-Glo assay; type: functional, cell-based; details: SU-DHL-1, 72 h; outline: as §1
# HeLa = test: Antiproliferative activity against human HeLa cells assessed as reduction in cell viability after 72 hrs by CellTiter-Glo assay; type: functional, cell-based; outline: as §1
# LNCaP = test: Antiproliferative activity against human LNCaP cells assessed as reduction in cell viability after 72 hrs by CellTiter-Glo assay; type: functional, cell-based; outline: as §1
# [2] = Cytotoxicity against human PREC cells assessed as growth inhibition after 72 hrs by CellTiter-Glo assay relative to control; type: toxicity, cell-based; details: read-out: GI
# MCF7 = test: Induction of cell cycle arrest in human MCF7 cells assessed as cells accumulation at G1 phase at 1 umol/L incubated for 48 hrs by propidium iodide staining based flow cytometric analysis (reference value: 67%); type: functional; details: dose 1 µmol/L, at 1 µM
# Outline: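 COLO 205, MCF-7 or NCI-H929 cells seeded in 96-well plates overnight at 37°C, then exposed to DMSO or increasing compound concentrations for 24 or 48 h. Fixed and stained with propidium iodide (Vindelov method), then analysed by flow cytometry for sub-G1, G1, S and G2-M fractions. Experiment repeated twice.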
# [3] = In vivo inhibition of IGF1R in mouse NIH-3T3/LISN cells implanted in IGF1-stimulated nu/nu CD-1 mouse assessed as reduction in IGF1R phosphorylation at 30 mg/kg, po pretreated for 24 hrs followed by IGF1 stimulation and measured after 10 min […] relative to control; type: functional; details: 24.17 h, time 1450 min
# Outline: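 Time course: tumor-bearing female nu/nu CD-1 mice, three per group, given a single oral 30 mg/kg dose or vehicle. IGF-I given 10 min before blood and tumor collection at each time point. Tumor phospho-IGF-IR/total IGF-IR measured by capture-plate europium phosphotyrosine assay and expressed as % of ligand-stimulated control.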
# [4] = In vivo inhibition of IGF1R in mouse NIH-3T3/LISN cells xenografted in IGF1-stimulated nu/nu CD-1 mouse assessed as reduction in IGF1R phosphorylation at 3 umol/L blood compound concentration pretreated for 1 to 72 hrs followed by IGF1 stimulation and measured after 10 min by […] relative to control; type: functional; details: dose 3 µmol/L; time 60-4330 min; at 3 µM
# [5] = Inhibition of CDK2/CyclinA (unknown origin); parameters: species or system Homo sapiens
# [6] = target: Tyrosine-protein kinase JAK2 (Homo sapiens, UniProt O60674); test: Inhibition of JAK2 (unknown origin)
# [7] = target: NUAK family SNF1-like kinase 1 (Homo sapiens) (UniProt O60285); test: Inhibition of N-terminal 6His-tagged recombinant human ARK5 (2 to end residues) expressed in baculovirus infected Sf21 cells at 0.3 uM by filter binding assay relative to control
# Outline: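 KinaseProfiler panel of 233 kinases: radiometric filter-binding activity assays with compound at 0.3 or 3 µmol/L. Read-out is percent inhibition.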
# [8] = target: Protein-tyrosine kinase 6 (Homo sapiens) (UniProt Q13882); test: Inhibition of N-terminal His6-tagged recombinant full-length human BRK expressed in baculovirus infected Sf21 cells at 0.3 uM by filter binding assay relative to control
# Outline: (§2)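 Outsourced single-concentration screen in a commercial panel of 233 protein kinases, run as radiometric filter-binding activity assays. Test agent was tested at 0.3 or 3 µmol/L, as given in each line, from a 10 mmol/L DMSO stock. Activity is expressed as percent inhibition relative to control.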
# [9] = Inhibition of C-terminal His6-tagged human full length CDK2/N-terminal GST-tagged human full length cyclinA expressed in baculovirus infected Sf21 cells at 0.3 uM by filter binding assay relative to control; details: condition cancer
# Outline: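 Run in an outsourced profiling panel of 233 kinases. Each kinase was tested with radiometric filter-binding activity assays at a single inhibitor concentration of 0.3 µmol/L. Inhibitor stock was 10 mmol/L in DMSO. Inhibition is reported as percent relative to control.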
# [10] = target: Mitogen-activated protein kinase kinase kinase 9 (Homo sapiens) (UniProt P80192); test: Inhibition of N-terminal 6His-tagged recombinant human MLK1 (134 to 414 residues) expressed in baculovirus infected Sf21 cells at 0.3 uM by filter binding assay relative to control; outline: as §2
# Mitogen-activated protein kinase kinase kinase 9 (Homo sapiens), sequence (P80192 whole entry, looked up, the tested form may be a part): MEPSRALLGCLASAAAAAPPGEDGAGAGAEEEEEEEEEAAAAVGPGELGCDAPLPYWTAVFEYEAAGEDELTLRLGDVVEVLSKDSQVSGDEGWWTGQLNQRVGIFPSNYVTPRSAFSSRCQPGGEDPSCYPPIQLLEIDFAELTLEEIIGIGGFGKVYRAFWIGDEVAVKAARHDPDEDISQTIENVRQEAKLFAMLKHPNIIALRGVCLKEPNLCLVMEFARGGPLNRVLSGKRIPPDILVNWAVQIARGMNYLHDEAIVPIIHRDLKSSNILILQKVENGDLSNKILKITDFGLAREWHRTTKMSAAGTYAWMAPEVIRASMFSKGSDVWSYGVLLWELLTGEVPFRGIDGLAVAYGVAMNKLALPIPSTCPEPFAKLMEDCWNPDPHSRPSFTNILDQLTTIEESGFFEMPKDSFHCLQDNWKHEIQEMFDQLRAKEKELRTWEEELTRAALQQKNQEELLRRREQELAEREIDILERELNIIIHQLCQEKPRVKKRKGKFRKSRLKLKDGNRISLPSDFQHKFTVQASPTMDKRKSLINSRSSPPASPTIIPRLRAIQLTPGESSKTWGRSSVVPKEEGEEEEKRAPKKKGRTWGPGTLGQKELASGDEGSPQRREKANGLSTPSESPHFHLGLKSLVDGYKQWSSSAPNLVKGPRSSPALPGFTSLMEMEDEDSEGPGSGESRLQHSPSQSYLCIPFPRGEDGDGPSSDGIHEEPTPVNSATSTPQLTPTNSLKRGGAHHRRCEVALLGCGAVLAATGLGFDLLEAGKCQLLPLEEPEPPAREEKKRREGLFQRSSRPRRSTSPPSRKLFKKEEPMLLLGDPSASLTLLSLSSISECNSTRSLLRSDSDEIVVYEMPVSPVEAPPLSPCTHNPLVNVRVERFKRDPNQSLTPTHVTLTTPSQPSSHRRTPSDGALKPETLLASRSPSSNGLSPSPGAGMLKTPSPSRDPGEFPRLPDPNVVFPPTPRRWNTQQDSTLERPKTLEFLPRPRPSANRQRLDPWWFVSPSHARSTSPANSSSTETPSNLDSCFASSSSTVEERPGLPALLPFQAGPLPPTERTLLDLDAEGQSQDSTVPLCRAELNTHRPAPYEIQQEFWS
# [11] = target: Rho-associated protein kinase 2 (Homo sapiens) (UniProt O75116); test: Inhibition of N-terminal His6-tagged recombinant human ROCK-II (11 to 552 residues) expressed in baculovirus infected Sf21 cells at 0.3 uM by filter binding assay relative to control
# Rho-associated protein kinase 2 (Homo sapiens), sequence (O75116 whole entry, looked up, the tested form may be a part): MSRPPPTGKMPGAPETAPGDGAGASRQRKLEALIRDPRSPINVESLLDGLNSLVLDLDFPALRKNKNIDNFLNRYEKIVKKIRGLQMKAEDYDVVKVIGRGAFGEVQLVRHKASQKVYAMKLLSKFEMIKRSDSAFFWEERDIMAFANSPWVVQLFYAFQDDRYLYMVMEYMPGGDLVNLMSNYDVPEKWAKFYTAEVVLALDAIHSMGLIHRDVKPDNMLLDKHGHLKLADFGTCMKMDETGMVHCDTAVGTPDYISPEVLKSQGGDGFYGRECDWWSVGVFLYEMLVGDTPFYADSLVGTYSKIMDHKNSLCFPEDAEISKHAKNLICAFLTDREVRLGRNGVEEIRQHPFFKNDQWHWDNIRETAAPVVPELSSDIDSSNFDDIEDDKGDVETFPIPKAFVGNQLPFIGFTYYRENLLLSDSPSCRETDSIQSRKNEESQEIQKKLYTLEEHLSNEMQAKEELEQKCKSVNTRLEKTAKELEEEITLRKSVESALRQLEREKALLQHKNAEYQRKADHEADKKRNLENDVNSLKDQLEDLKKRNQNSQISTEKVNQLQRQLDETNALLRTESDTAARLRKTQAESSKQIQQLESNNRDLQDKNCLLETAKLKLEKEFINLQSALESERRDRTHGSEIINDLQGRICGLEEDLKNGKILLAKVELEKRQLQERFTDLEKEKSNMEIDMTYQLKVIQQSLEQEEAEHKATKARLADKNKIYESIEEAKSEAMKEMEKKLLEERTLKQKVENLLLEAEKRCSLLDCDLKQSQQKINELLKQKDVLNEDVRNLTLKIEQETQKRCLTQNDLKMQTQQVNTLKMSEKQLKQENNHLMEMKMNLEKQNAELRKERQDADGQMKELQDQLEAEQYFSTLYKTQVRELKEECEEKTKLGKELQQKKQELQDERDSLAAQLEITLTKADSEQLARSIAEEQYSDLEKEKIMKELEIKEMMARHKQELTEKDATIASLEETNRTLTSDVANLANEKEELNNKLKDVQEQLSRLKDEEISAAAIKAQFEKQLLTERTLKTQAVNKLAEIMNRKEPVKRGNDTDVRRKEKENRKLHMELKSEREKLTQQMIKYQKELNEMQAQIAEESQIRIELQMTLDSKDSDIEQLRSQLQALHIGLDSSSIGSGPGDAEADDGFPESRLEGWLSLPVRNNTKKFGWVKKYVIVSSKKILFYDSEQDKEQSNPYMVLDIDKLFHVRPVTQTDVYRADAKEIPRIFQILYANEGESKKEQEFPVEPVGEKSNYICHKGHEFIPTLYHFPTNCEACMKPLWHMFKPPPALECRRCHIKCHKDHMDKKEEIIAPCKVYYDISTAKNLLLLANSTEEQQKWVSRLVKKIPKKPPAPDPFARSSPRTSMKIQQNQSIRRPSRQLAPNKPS
# [12] = target: Macrophage-stimulating protein receptor (Homo sapiens) (UniProt Q04912); test: Inhibition of N-terminal GST-tagged recombinant human Ron (983 to end residues) expressed in baculovirus infected Sf21 cells at 0.3 uM by filter binding assay relative to control; outline: as §2
# Macrophage-stimulating protein receptor (Homo sapiens), sequence (Q04912 25-304 limits assumed): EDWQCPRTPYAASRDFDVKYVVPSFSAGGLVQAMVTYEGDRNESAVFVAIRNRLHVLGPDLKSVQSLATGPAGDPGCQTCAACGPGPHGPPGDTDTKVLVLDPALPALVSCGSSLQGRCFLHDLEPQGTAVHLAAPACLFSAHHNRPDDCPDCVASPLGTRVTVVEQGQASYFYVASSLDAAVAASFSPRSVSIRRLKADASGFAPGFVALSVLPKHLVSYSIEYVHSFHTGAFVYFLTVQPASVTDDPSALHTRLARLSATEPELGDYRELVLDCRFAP
# Macrophage-stimulating protein receptor (Homo sapiens), sequence (Q04912 310-1400 limits assumed): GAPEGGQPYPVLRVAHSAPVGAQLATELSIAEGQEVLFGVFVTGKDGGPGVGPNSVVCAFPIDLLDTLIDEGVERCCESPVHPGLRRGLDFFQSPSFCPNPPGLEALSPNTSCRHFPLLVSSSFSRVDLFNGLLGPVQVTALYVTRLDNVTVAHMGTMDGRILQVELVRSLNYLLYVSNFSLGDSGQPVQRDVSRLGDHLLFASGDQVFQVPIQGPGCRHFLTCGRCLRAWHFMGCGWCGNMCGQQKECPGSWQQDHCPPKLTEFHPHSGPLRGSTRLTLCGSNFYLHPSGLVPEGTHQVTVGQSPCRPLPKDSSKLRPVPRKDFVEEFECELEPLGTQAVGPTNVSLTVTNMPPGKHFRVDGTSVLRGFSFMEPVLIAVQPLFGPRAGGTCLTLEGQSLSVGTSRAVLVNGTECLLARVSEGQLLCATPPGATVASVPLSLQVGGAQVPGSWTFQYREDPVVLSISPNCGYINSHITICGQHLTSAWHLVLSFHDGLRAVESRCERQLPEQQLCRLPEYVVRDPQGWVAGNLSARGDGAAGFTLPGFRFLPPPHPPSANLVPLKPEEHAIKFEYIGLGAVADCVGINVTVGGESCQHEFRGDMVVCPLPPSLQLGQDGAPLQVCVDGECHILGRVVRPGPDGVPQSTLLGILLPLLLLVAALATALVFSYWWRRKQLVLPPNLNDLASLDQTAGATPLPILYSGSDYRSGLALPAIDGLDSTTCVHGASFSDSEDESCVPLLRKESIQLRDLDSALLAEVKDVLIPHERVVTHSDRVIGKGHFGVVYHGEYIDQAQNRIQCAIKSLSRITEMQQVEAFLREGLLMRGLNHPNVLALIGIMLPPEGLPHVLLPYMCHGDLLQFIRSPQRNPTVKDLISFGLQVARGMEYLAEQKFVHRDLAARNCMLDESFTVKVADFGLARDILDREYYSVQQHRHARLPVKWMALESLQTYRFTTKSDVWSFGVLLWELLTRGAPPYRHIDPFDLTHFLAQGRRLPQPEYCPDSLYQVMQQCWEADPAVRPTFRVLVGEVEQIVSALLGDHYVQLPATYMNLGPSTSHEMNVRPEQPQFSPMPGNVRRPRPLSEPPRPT
# [13] = target: Tyrosine-protein kinase Yes (Homo sapiens) (UniProt P07947); test: Inhibition of N-terminal His6 tagged recombinant full-length human Yes expressed in baculovirus infected Sf21 cells at 0.3 uM by filter binding assay relative to control; outline: as §2
# [14] = target: Serine/threonine-protein kinase DCLK2 (Homo sapiens) (UniProt Q8N568); test: Inhibition of N-terminal 6His-tagged recombinant human DCAMKL2 (376 to end residues) expressed in baculovirus infected Sf21 cells at 3 uM by filter binding assay relative to control; outline: as §2
# Serine/threonine-protein kinase DCLK2 (Homo sapiens), sequence (Q8N568 whole entry, the tested form may be a part): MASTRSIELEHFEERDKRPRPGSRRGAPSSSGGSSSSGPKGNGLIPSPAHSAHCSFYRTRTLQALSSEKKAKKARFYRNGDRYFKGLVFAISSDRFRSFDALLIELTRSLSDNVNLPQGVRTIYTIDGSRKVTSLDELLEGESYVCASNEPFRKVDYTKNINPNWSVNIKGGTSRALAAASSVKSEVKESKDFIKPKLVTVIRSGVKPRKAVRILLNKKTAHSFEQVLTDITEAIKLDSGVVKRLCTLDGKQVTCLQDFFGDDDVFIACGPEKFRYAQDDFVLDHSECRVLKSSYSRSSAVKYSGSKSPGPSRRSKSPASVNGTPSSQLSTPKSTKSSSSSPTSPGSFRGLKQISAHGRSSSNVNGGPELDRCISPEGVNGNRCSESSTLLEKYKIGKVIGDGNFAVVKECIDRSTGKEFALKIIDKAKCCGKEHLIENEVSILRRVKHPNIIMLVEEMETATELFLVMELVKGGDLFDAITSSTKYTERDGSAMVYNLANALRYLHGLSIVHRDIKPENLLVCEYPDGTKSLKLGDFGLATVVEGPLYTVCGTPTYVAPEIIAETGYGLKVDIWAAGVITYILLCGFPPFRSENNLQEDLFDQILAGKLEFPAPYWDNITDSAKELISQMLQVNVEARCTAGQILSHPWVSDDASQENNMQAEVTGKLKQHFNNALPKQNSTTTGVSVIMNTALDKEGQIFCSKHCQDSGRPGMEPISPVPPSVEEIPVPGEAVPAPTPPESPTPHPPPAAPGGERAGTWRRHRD
# [15] = target: Discoidin domain-containing receptor 2 (Homo sapiens) (UniProt Q16832); test: Inhibition of N-terminal His6-tagged recombinant human DDR2 (467 to end residues) expressed in baculovirus infected Sf21 cells at 3 uM by filter binding assay relative to control
# [16] = target: Mitogen-activated protein kinase kinase kinase 9 (Homo sapiens) (UniProt P80192); test: Inhibition of N-terminal 6His-tagged recombinant human MLK1 (134 to 414 residues) expressed in baculovirus infected Sf21 cells at 3 uM by filter binding assay relative to control; outline: as §2
# [17] = target: Serine/threonine-protein kinase Sgk2 (Homo sapiens) (UniProt Q9HBY8); test: Inhibition of human SGK2 at 3 uM by filter binding assay relative to control
# Serine/threonine-protein kinase Sgk2 (Homo sapiens), sequence (Q9HBY8 whole entry): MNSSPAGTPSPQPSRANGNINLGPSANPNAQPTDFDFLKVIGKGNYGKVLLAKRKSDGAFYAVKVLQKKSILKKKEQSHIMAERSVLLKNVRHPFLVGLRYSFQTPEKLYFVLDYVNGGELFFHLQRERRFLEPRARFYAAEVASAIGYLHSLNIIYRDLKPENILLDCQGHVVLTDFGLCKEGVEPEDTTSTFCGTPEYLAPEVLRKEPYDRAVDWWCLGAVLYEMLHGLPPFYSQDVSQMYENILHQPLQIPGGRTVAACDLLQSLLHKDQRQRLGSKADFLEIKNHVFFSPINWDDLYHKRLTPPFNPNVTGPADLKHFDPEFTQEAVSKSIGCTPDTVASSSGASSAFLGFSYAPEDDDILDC
# [18] = target: Tyrosine-protein kinase Fer (Homo sapiens, UniProt P16591); test: Inhibition of N-terminal His6 tagged recombinant human Fer (541 to end residues) expressed in baculovirus infected Sf21 cells by filter binding assay
# [19] = target: Tyrosine-protein kinase Fes/Fps (Homo sapiens, UniProt P07332); test: Inhibition of N-terminal His6-tagged recombinant full length human Fes expressed in baculovirus infected Sf21 cells by filter binding assay
smiles,measurement,setting,value
CCc1cc(Nc2nccc(-c3c(-c4ccc(OC)c(C(=O)Nc5c(F)cccc5F)c4)nc4ccccn34)n2)c(OC)cc1N1CCC(N2CCN(S(C)(=O)=O)CC2)CC1,IC50,L-363,0.165 µM
same,IC50,MDA-MB-468,> 20 µM
same,IC50,[1],> 30 µM
same,IC50,SU-DHL-1,> 30 µM
same,IC50,HeLa,> 20 µM
same,IC50,LNCaP,> 20 µM
same,inhibition at 72 h,[2],45%
same,Activity,MCF7,76%
same,inhibition in vivo at 30 mg/kg,[3],76%
same,inhibition (INH),[4],>90%
same,IC50,[5],> 10 µM
same,IC50,[6],> 16 µM
same,inhibition,[7],4%
same,inhibition,[8],25%
same,inhibition at 0.3 µM,[9],2%
same,inhibition,[10],1%
same,inhibition,[11],-8%
same,inhibition,[12],-8%
same,inhibition,[13],0%
same,inhibition,[14],0%
same,inhibition,[15],10%
same,inhibition,[16],-8%
same,inhibition,[17],25%
same,IC50,[18],0.013 µM
same,IC50,[19],0.148 µM
